The source of these data is ChEMBL document CHEMBL1137220, “2-(2-(dimethylaminomethyl)phenoxy)-5-iodophenylamine: an improved serotonin transporter imaging agent” (J Med Chem, 2004).

Data set [1] in a line: Biodistribution in rat liver was determined after 24 hours of intravenous administration of the compound; [125I]- is used as radioactive isotope. The settings on record: in vivo. The class given is ADME, organism-based. An outline of the steps: (§1)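 Rats under ether anesthesia, three per group, received 10 μCi tracer in 0.2 mL saline into the femoral vein. They were killed by cardiac excision under ether at each time point. Organs were removed, weighed and counted. Percent dose per organ was calculated against a 1%-of-injected-dose standard counted at the same time.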

Data set [2] in a line: Biodistribution in rat skin was determined after 24 hours of intravenous administration of the compound; [125I]- is used as radioactive isotope. It is filed as ADME, organism-based, Zone of skin. The settings on record: in vivo. An outline of the steps: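 Rats, three per group, under ether anaesthesia, received 10 μCi of [¹²⁵I]-labelled tracer in 0.2 mL saline into the femoral vein. They were killed by cardiac excision under ether at each time point. Organs were removed, weighed and counted. Percent dose per organ was calculated against counts of a 1% aliquot of the injected dose (100-fold diluted) counted at the same time.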

The nature of data set [3]: Biodistribution in rat blood was determined after 2 min of intravenous administration of the compound; [125I]- is used as radioactive isotope. The class given is ADME, organism-based. The settings on record: in vivo. An outline of the steps: as §1
The nature of data set [4]: Regional brain distribution in rat hypothalamus was determined after 6 hours of intravenous administration of the compound; [125I]- is used as radioactive isotope. The class given is ADME, tissue-based. The conditions noted are these: in vivo. A digest of the protocol:
(§2)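 Rats, three per group, injected with 10 μCi tracer in 0.2 mL saline via the femoral vein under ether anesthesia and killed by cardiac excision at the stated time. Cortex (frontal plus occipital), striatum, hippocampus, cerebellum and hypothalamus were dissected, weighed and gamma-counted. Values are % dose/g, calculated by comparison with counts of a 100-fold diluted aliquot of the injected dose.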

Data set [5] is described as follows: Distribution ratio in hypothalamus and cerebellum was determined after 11 hours of intravenous administration of the compound; [125I]- is used as radioactive isotope. The class given is ADME, tissue-based. The settings on record: rat. An outline of the steps: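 After femoral-vein injection of 10 μCi [¹²⁵I] tracer in 0.2 mL saline under ether anaesthesia (three rats per group), brain regions were dissected, weighed and counted: cortex (frontal plus occipital), hippocampus, hypothalamus and cerebellum. %dose/g was calculated against a diluted injected-dose standard. Ratio = (region − cerebellum)/cerebellum on a %dose/g basis, with cerebellum as the background region.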

A short description of data set [6]: Biodistribution in rat blood was determined after 240 min of intravenous administration of the compound; [125I]- is used as radioactive isotope. The class given is ADME, organism-based. The settings on record: in vivo, 4 h. A digest of the protocol: as §1
Data set [7] can be described thus: Biodistribution in rat brain was determined after 6 hours of intravenous administration of the compound; [125I]- is used as radioactive isotope. The class given is ADME, organism-based. The settings on record: in vivo. A digest of the protocol: as §1
Data set [8] in a line: Biodistribution in rat kidney was determined after 120 min of intravenous administration of the compound; [125I]- is used as radioactive isotope. It is filed as ADME, organism-based. The settings on record: in vivo, 2 h. A digest of the protocol: as §1
Data set [9] in a line: Regional brain distribution in rat hypothalamus was determined after 240 min of intravenous administration of the compound; [125I]- is used as radioactive isotope. It is filed as ADME, tissue-based. The conditions noted are these: in vivo, 4 h. A digest of the protocol: as §2
Data set [10] is described as follows: Biodistribution in rat lung was determined after 30 min of intravenous administration of the compound; [125I]- is used as radioactive isotope. The class given is ADME, organism-based. The conditions noted are these: in vivo, 0.5 h. A digest of the protocol:
as §1

Data set [11] can be described thus: Biodistribution in rat blood was determined after 24 hours of intravenous administration of the compound; [125I]- is used as radioactive isotope. It is filed as ADME, organism-based. The conditions noted are these: in vivo. An outline of the steps: as §1
The nature of data set [12]: Biodistribution in rat heart was determined after 11 hours of intravenous administration of the compound; [125I]- is used as radioactive isotope. It is filed as ADME, organism-based. The conditions noted are these: in vivo. A digest of the protocol:
as §1

A short description of data set [13]: Biodistribution in rat liver was determined after 30 min of intravenous administration of the compound; [125I]- is used as radioactive isotope. It is filed as ADME, organism-based. The settings on record: in vivo, 0.5 h. An outline of the steps:
as §1

The nature of data set [14]: Regional brain distribution in rat cerebellum was determined after 240 min of intravenous administration of the compound; [125I]- is used as radioactive isotope. It is filed as ADME, tissue-based. The settings on record: in vivo, 4 h. An outline of the steps: as §2
Data set [15] in a line: Biodistribution in rat liver was determined after 6 hours of intravenous administration of the compound; [125I]- is used as radioactive isotope. It is filed as ADME, organism-based. The settings on record: in vivo. An outline of the steps:
as §1

A short description of data set [16]: Biodistribution in rat kidney was determined after 2 min of intravenous administration of the compound; [125I]- is used as radioactive isotope. It is filed as ADME, organism-based. The settings on record: in vivo. An outline of the steps: as §1
Data set [17] is described as follows: Regional brain distribution in rat hypothalamus was determined after 30 min of intravenous administration of the compound; [125I]- is used as radioactive isotope. It is filed as ADME, tissue-based. The conditions noted are these: in vivo, 0.5 h. A digest of the protocol: as §2
Data set [18] in a line: Regional brain distribution in rat hippocampus was determined after 30 min of intravenous administration of the compound; [125I]- is used as radioactive isotope. The conditions noted are these: in vivo, 0.5 h. It is filed as ADME, tissue-based. An outline of the steps:
as §2

The nature of data set [19]: Regional brain distribution in rat cortex was determined after 11 hours of intravenous administration of the compound; [125I]- is used as radioactive isotope. It is filed as ADME. The settings on record: in vivo. A digest of the protocol:
as §2

Molecules are shown by their SMILES.

For the molecule `CN(C)Cc1ccccc1Oc1ccc(I)cc1N`, the Dose in data set [1] amounted to 1.83%; in data set [2], 4.02%; in [3] it was 5.75%; in [6], 3.12%; in [7], 0.11%; in data set [8], 1.24%. The Dose was 3.56% in [10]; 0.7% in [11]; 0.06% in data set [12]; 7.1% in [13]; 3.59% in data set [15]; 4.27% in data set [16]. Also, the Dose/g in data set [4] is given as 0.09%; in [5] it was 0.44%; in data set [9], 0.32%; in data set [14], 0.06%; in data set [17], 1.3%; in [18], 1.06%. The Dose/g in data set [19] came to 0.01%.
